Consider eleven compounds from ChEMBL document CHEMBL1255226 (J Med Chem, 2010).

Series [1] has as its target Serine/threonine-protein kinase mTOR (Mus musculus, UniProt Q9JLN9). Kind of series: Inhibition of mTOR in p53-deficient MEF assessed as phosphorylation of S6K1 at Thr389 by immunoblotting.
Series [2] concerns the target Phosphatidylinositol 4,5-bisphosphate 3-kinase catalytic subunit alpha isoform (Homo sapiens, UniProt P42336, S473D). Kind of series: Inhibition of PI3Kalpha in human PC3 cells expressing Akt1 S473D mutant assessed as phosphorylation of Akt Thr308 by immunoblotting. It is filed as cell-based, PC-3.
Series [3] concerns the target Serine/threonine-protein kinase mTOR (Homo sapiens, UniProt P42345).
Series [4] in a line: Mean retention time in C57BL/6 mouse at 10 mg/kg, po. The format is ADME, organism-based. As to conditions: in vivo. On the set-up: dose 10 mg/kg, route oral.
Series [5] is described as follows: Cmax in Swiss albino mouse at 10 mg, ip. It is filed as ADME, organism-based. As to conditions: in vivo. Further details: dose 10 mg, route intraperitoneal.
A short description of series [6]: Tmax in Swiss albino mouse at 10 mg, ip. The format is ADME, organism-based. To be noted: in vivo.
Series [7] in a line: AUC in Swiss albino mouse at 10 mg, ip. It is filed as ADME, organism-based. To be noted: plasma.
The subject of series [8] is Mus musculus. Kind of series: In vivo inhibition of mTOR complex 1 in C57BL/6 mouse lung assessed as reduction of S6 phosphorylation at S235/236 at 20 mg/kg, ip after up to 6 hrs by Western blotting. The format is functional, organism-based. On the set-up: dose 20 mg/kg. In outline: (§1)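 They received a single IP dose of 20 mg/kg (NMP stock diluted 1:4 with 50% PEG400) for 2, 6 or 10 h; vehicle controls were dosed for 10 h. Mice were re-fed 1 h before sacrifice. Liver and lung were sonicated in HEPES pH 7.4 lysis buffer with phosphatase and protease inhibitors. Lysates were Bradford-normalized and immunoblotted for Akt S473 and S6 S235/236.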

Series [9] deals with Mus musculus. Put plainly: In vivo inhibition of mTOR complex 1 in C57BL/6 mouse liver assessed as reduction of S6 phosphorylation at S235/236 at 20 mg/kg, ip after up to 10 hrs by Western blotting. It is filed as functional, organism-based. On the set-up: dose 20 mg/kg. In outline:
as §1

The target in series [10] is Phosphatidylinositol 4-kinase alpha (Homo sapiens, UniProt P42356). Kind of series: Inhibition of PI4Kalpha. The gist of the method:
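Biochemical LanthaScreen enzymatic lipid kinase assay run as an outsourced profiling service. Inhibitor at 10 concentrations, three-fold serial dilutions starting from 1 μM. ATP at the apparent ATP Km for the assay. IC50 derived from the dose-response.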

Series [11] is described as follows: Cmax in C57BL/6 mouse at 1 mg/kg, iv. It is filed as ADME, organism-based. On the set-up: dose 1 mg/kg, route intravenous. As to conditions: in vivo.
The nature of series [12]: Volume of distribution at steady state in C57BL/6 mouse at 1 mg/kg, iv. The format is ADME, organism-based. Further details: dose 1 mg/kg, route intravenous. As to conditions: in vivo, read-out: Vdss.
Series [13] can be described thus: AUC in C57BL/6 mouse at 1 mg/kg, iv. The format is ADME, organism-based. Further details: dose 1 mg/kg, route intravenous. As to conditions: plasma.
A short description of series [14]: Mean retention time in C57BL/6 mouse at 1 mg/kg, iv. As to conditions: in vivo. It is filed as ADME, organism-based. Further details: dose 1 mg/kg, route intravenous.
A short description of series [15]: Cmax in C57BL/6 mouse at 10 mg/kg, po. It is filed as ADME, organism-based. On the set-up: dose 10 mg/kg, route oral. As to conditions: in vivo.
A short description of series [16]: Tmax in C57BL/6 mouse at 10 mg/kg, po. The format is ADME, organism-based. As to conditions: in vivo. On the set-up: dose 10 mg/kg, route oral.
Series [17] in a line: AUC in C57BL/6 mouse at 10 mg/kg, po. The format is ADME, organism-based. On the set-up: dose 10 mg/kg, route oral. As to conditions: plasma.
Series [18] concerns Mus musculus. Put plainly: In vivo inhibition of mTOR complex 2 in C57BL/6 mouse assessed as reduction of Akt1 phosphorylation at S473 at 20 mg/kg, ip after 2 to 3 hrs by Western blotting.

Calls of active or inactive are those of the source. The calls are words filed in the database; no cut-off is given here. A value given as a limit tells only on which side of the number the result lay.

Phosphatidylinositol 4,5-bisphosphate 3-kinase catalytic subunit alpha isoform, sequence (P42336 whole entry, looked up, stated change not applied, canonical isoform): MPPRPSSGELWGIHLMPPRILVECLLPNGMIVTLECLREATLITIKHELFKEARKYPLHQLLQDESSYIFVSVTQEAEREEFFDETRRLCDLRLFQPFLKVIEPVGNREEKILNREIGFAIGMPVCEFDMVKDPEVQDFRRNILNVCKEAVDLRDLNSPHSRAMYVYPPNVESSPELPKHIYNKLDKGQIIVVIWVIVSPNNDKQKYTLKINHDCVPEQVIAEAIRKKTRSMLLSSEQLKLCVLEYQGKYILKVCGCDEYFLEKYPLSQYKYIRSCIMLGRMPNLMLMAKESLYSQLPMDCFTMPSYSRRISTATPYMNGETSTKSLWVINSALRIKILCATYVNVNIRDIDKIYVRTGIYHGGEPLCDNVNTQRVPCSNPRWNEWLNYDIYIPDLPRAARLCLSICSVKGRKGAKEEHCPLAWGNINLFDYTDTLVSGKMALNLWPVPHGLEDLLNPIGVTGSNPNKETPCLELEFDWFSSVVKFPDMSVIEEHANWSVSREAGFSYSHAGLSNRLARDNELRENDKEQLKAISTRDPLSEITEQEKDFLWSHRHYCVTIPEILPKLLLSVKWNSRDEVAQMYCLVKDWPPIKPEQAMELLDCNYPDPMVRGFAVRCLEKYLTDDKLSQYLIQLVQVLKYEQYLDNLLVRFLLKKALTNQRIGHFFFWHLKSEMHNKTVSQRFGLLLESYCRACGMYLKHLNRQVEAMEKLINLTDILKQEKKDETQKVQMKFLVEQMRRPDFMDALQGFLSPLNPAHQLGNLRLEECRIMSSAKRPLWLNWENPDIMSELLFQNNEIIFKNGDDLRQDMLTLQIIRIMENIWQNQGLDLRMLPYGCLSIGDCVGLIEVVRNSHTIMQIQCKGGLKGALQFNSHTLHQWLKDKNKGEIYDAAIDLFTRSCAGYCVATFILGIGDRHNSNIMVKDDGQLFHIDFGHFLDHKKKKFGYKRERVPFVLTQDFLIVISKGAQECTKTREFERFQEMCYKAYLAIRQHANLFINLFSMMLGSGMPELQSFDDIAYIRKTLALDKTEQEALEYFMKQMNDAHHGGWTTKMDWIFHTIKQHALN
Phosphatidylinositol 4-kinase alpha, sequence (P42356 whole entry): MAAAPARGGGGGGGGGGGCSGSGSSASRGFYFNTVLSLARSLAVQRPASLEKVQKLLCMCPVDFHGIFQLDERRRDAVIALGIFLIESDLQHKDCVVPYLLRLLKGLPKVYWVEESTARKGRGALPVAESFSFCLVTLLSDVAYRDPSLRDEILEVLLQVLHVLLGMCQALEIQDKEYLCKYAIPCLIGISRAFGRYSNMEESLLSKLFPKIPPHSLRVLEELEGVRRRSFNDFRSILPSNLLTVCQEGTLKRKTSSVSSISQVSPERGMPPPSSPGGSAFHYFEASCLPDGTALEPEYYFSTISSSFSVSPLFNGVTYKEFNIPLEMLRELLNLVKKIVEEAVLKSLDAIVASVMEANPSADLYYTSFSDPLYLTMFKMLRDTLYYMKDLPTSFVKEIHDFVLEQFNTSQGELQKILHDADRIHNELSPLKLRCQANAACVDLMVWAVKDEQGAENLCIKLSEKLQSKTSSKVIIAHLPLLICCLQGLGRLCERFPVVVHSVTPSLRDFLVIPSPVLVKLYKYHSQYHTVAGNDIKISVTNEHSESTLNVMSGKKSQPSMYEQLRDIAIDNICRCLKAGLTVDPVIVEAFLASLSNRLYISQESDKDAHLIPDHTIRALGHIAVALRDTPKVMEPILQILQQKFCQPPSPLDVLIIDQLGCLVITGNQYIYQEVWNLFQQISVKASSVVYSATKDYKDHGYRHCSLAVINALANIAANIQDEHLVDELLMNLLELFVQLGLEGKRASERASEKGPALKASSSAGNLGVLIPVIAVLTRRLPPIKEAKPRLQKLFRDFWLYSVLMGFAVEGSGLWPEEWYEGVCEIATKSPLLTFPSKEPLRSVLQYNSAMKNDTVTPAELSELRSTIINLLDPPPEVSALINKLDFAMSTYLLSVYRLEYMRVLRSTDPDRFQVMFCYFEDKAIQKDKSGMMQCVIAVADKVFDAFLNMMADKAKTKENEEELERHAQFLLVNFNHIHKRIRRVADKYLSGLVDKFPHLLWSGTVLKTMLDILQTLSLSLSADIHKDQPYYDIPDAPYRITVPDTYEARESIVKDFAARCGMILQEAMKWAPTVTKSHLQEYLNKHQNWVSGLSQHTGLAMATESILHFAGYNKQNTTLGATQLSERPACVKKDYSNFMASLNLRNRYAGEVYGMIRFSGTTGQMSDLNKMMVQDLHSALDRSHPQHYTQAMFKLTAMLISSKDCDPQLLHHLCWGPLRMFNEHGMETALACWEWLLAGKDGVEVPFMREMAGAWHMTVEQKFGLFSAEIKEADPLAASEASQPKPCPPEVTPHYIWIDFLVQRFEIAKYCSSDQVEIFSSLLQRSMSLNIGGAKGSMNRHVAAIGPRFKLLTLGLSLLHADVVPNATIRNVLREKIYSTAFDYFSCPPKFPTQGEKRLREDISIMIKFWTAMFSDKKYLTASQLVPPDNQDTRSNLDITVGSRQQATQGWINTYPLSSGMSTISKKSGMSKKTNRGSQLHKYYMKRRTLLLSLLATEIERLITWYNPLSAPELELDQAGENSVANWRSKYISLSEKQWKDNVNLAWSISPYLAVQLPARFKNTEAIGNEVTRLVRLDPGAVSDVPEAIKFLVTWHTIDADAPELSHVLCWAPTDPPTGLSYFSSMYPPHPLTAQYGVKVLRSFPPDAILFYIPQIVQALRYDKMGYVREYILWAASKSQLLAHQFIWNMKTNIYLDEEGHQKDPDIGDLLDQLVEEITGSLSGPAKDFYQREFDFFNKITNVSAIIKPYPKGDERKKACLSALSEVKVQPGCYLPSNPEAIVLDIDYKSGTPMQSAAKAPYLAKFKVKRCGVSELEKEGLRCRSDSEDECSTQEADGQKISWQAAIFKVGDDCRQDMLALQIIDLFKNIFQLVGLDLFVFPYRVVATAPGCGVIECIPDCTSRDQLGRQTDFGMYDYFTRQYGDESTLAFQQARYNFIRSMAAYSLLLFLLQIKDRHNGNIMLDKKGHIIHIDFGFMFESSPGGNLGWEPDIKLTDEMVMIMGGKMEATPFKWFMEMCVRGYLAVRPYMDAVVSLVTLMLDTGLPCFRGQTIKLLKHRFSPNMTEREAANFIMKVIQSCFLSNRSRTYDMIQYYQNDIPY

Consider `CN(C)CCC(=O)N1CCN(c2ccc(Nc3ccnc4ccc(-c5cnc6ccccc6c5)cc34)cc2C(F)(F)F)CC1`, for which the IC50 in series [1] and in series [2] was above 300 nM throughout.

For the compound `CCC(=O)N1CC=C(c2ccc(-n3c(=O)ccc4cnc5ccc(-c6cnc7ccccc7c6)cc5c43)cc2C(F)(F)F)CC1`, the IC50 in series [1] stood at 30 nM.

On to `O=C(CN1CCOCC1)N1CCC(c2ccc(-n3c(=O)ccc4cnc5ccc(-c6cnc7ccccc7c6)cc5c43)cc2C(F)(F)F)CC1`, for which the IC50 in series [1] is 5 nM.

`CCC(=O)N1CCN(c2ccc(-n3c(=O)c(C)cc4cnc5ccc(-c6cnc7ccccc7c6)cc5c43)cc2C(F)(F)F)CC1`: in series [1], the IC50 stood at 100 nM.

`CCC(=O)N1CCN(c2ccc(-n3c(=O)cc(C)c4cnc5ccc(-c6cnc7ccccc7c6)cc5c43)cc2C(F)(F)F)CC1`: the IC50 in [1] is above 300 nM.

`CCC(=O)N1CCN(c2ccc(-n3c(=O)n(C)c(=O)c4cnc5ccc(-c6cnc7ccccc7c6)cc5c43)cc2C(F)(F)F)CC1`: the half-inhibitory concentration (IC50) in series [1] was found to be 300 nM.

Take `CCC(=O)N1CCN(c2ccc(N3C(=O)NCc4cnc5ccc(-c6cnc7ccccc7c6)cc5c43)cc2C(F)(F)F)CC1`: the IC50 in [1] is above 300 nM.

Regarding `CCC(=O)N1CCN(c2ccc(N3C(=O)OCc4cnc5ccc(-c6cnc7ccccc7c6)cc5c43)cc2C(F)(F)F)CC1`, in [1], the IC50 was above 300 nM.

`CC(=O)N1CCN(c2ccc(-n3c(=O)ccc4cnc5ccc(-c6cnc7ccccc7c6)cc5c43)cc2C(F)(F)F)CC1`: the results for the IC50 in [3], in series [1] and in series [2] were 5.4 nM, 3 nM and above 300 nM, respectively.

On to `O=C(O)N1CCN(c2ccc(Nc3ccnc4ccc(-c5cnc6ccccc6c5)cc34)cc2C(F)(F)F)CC1`, for which the IC50 in [1] and in series [2] was above 300 nM each time.

Consider `CCC(=O)N1CCN(c2ccc(-n3c(=O)ccc4cnc5ccc(-c6cnc7ccccc7c6)cc5c43)cc2C(F)(F)F)CC1` [TORIN1], for which the mean residence time MRT in series [4] came out at 90.6 min; in [14], 25.8 min. Further, the figures for the Cmax in series [5], in series [11] and in series [15] were 5120 ng/mL, 2760 ng/mL and 223 ng/mL, respectively. Moreover, the Tmax was found to be 4.8 min in series [6] and 15 min in series [16]. The area under the curve (AUC) in series [7] came to 5720 ng·h/mL; in series [13] it was 720 ng·h/mL; in series [17], 396 ng·h/mL. The inhibition result in the series with Mus musculus [8], with Mus musculus [9] and in the series on Mus musculus [18] was “Active” in each case. Further, in series [10], the IC50 was above 10000 nM. Besides, the Vd in series [12] amounted to 0.59 L/kg.
